# Experiments:
# [1] = Ratio of half-life in pH 7.2 phosphate buffer to half-life in Sprague-Dawley rat intestinal homogenates; type: ADME, tissue-based; conditions: tissue homogenate
# [2] = Half life in 0.1 M HCl at 5 mM by HPLC analysis; type: physicochemical
# In short: (§1)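 Compound at 5 mM in 0.1 M HCl, pH 4.5 acetate buffer, pH 5.8/6.8/7.2 phosphate buffers, SGF (pH 1.2) and SIF (pH 6.8), prepared per Chinese Pharmacopoeia. Samples taken at 0-20 h and analyzed by HPLC-UV. k = 2.303×slope of log C versus time; t1/2 = 0.693/k.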
# [3] = Half life in pH 4.5 acetate buffer at 5 mM by HPLC analysis; type: physicochemical; in short: as §1
# [4] = Ratio of half-life in pH 7.2 phosphate buffer to half-life in Sprague-Dawley rat plasma; type: ADME
# [5] = Tmax in Sprague-Dawley rat assessed as JBP485 level at 12 mg/kg equiv of JBP485 administered orally by UPLC-MS/MS analysis; type: ADME, organism-based; conditions: in vivo, po
# In short: (§2)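 Fasted male SD rats (200–250 g), oral 12 mg/kg (prodrugs calculated as JBP485). Jugular blood 0.083–10 h, centrifuged, plasma JBP485 by UPLC-MS/MS; n=6.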
# [6] = Ratio of half-life in pH 7.2 phosphate buffer to half-life in Sprague-Dawley rat liver homogenates; type: ADME, tissue-based; conditions: tissue homogenate
# [7] = Half life in pH 1.2 simulated gastric fluid at 5 mM by HPLC analysis; type: ADME; in short: as §1
# [8] = Half life in pH 6.8 simulated intestinal fluid at 5 mM by HPLC analysis; type: ADME; in short: as §1
# [9] = Half life in Sprague-Dawley rat plasma at 5 mM by HPLC analysis; type: ADME, cell-free
# In short: (§3)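 Jejunum and liver homogenates from male SD rats in pH 7.4 PBS, adjusted to 200 µg/mL protein, and rat plasma. Each incubated with compound at 5 mM at 37 °C.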
# [10] = Half life in pH 7.2 phosphate buffer at 5 mM by HPLC analysis; type: physicochemical; in short: as §1
# [11] = Cmax in Sprague-Dawley rat assessed as JBP485 level at 12 mg/kg equiv of JBP485 administered orally by UPLC-MS/MS analysis; type: ADME, organism-based; set-up: dose 12 mg/kg, route oral; conditions: in vivo, po
# In short: (§4)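 Male SD rats, 200-250 g, fasted 12 h with water, n=6. Oral dose of 12 mg/kg as JBP485 equivalent; dose-effect arms at 12 and 100 mg/kg. JBP485 given iv at 6 mg/kg as the reference. Jugular blood taken at 0.083-10 h. Plasma JBP485 by UPLC-MS/MS. Absolute F = (AUCpo×Div)/(AUCiv×Dpo)×100%, using AUC0-t.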
# [12] = Half life in Sprague-Dawley rat intestinal homogenates at 5 mM by HPLC analysis; type: ADME, tissue-based, Intestine; in short: as §3
# [13] = AUC (0 to t) in Sprague-Dawley rat assessed as JBP485 level at 12 mg/kg equiv of JBP485 administered orally by UPLC-MS/MS analysis; type: ADME, organism-based; conditions: in vivo, po; in short: as §4
# [14] = Half life in pH 5.8 phosphate buffer at 5 mM by HPLC analysis; type: physicochemical; in short: as §1
# [15] = Oral bioavailability in Sprague-Dawley rat assessed as JBP485 level at 12 mg/kg equiv of JBP485 by UPLC-MS/MS analysis; type: ADME, organism-based; conditions: in vivo; in short: as §4
# [16] = Terminal half-life in Sprague-Dawley rat assessed as JBP485 level at 12 mg/kg equiv of JBP485 administered orally by UPLC-MS/MS analysis; type: ADME, organism-based; conditions: in vivo, po; in short: as §2
# [17] = Half life in Sprague-Dawley rat liver homogenates at 5 mM by HPLC analysis; type: ADME, tissue-based; in short: as §3
# [18] = Half life in pH 6.8 phosphate buffer at 5 mM by HPLC analysis; type: physicochemical; in short: as §1
# [19] = Apparent permeability across human Caco2 cells at 0.5 mM measured after 5 to 60 mins by UPLC-MS/MS analysis; type: ADME, cell-based; conditions: caco-2, 500 µM
# In short: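 Caco-2 cells grown on 0.4 µm transwell inserts; monolayers used only with TEER >300 Ω/cm². Compound at 0.5 mM in apical pH 6.0 HBSS, basolateral pH 7.4 HBSS, 37 °C. Basolateral samples taken at 5, 15, 30, 45 and 60 min. Quantified by UPLC-MS/MS; Papp from steady-state flux, area and initial donor concentration. Three repeats.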
# [20] = substrate: O=C1N[C@@H](CO)C(=O)N2C[C@H](O)C[C@@H]12; assay: (§5) Substrate activity at PEPT1 in human Caco2 cells assessed as Km measured after 10 mins by Eadie-Hofstee plot analysis; type: ADME, cell-based
# In short: (§6)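 Caco-2 uptake at 0.2–5 mM compound for 10 min at 37 °C, cells washed ice-cold and lysed, drug quantified by UPLC-MS/MS and normalised to protein. Km from Eadie–Hofstee plot; n=3.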
# [21] = substrate: O=C(O)[C@H](CO)NC(=O)[C@@H]1C[C@@H](O)CN1; assay: as §5; type: ADME, cell-based; in short: as §6
# [22] = substrate: [H][C@@]12C[C@@H](O)CN1C(=O)[C@H](COC(=O)[C@@H](N)C(C)C)NC2=O; assay: as §5; type: ADME, cell-based; in short: as §6
Molecule,Ratio [1],half-life at 5000 µM [2] [h],half-life at 5000 µM [3] [h],Ratio [4],Tmax [5] [h],Ratio [6],half-life at 5000 µM [7] [h],half-life at 5000 µM [8] [h],half-life at 5000 µM [9] [h],half-life at 5000 µM [10] [h],Cmax [11] [µM],half-life at 5000 µM [12] [h],AUCt [13] [nM/ml.hr],half-life at 5000 µM [14] [h],F [15] [%],beta t1/2 [16] [h],half-life at 5000 µM [17] [h],half-life at 5000 µM [18] [h],Papp [19],further results
CC(C)C[C@H](N)C(=O)OC[C@@H]1NC(=O)[C@@H]2C[C@@H](O)CN2C1=O,3 to 35,> 20,> 20,3 to 35,1.3,3 to 35,> 20,2.4,0.32,1.9,8.95,< 0.083,28.75,14.7,7.4,2.23,0.16,2.6,,
N[C@@H](Cc1ccccc1)C(=O)OC[C@@H]1NC(=O)[C@@H]2C[C@@H](O)CN2C1=O,3 to 35,> 20,> 20,3 to 35,1,3 to 35,> 20,2.8,0.29,2.3,10.7,< 0.083,33.9,8.2,8.7,2.38,0.16,2.6,,
CCC(C)[C@H](N)C(=O)OC[C@@H]1NC(=O)[C@@H]2C[C@@H](O)CN2C1=O (some centres not stated),3 to 35,> 20,> 20,3 to 35,0.9,3 to 35,> 20,10.9,4,9.6,41.8,0.8,122.65,> 20,31.6,0.9,4.8,11.6,Permeable,
CC(C)[C@H](N)C(=O)O[C@@H]1C[C@H]2C(=O)N[C@@H](CO)C(=O)N2C1,3 to 35,> 20,> 20,3 to 35,0.41,3 to 35,> 20,11.1,6.1,11.6,98.3,0.9,139.78,> 20,36,2.51,2.1,11.4,Permeable,
Solute carrier family 15 member 1 (Homo sapiens) (protein) MGMSKSHSFFGYPLSIFFIVVNEFCERFSYYGMRAILILYFTNFISWDDNLSTAIYHTFVALCYLTPILGALIADSWLGKFKTIVSLSIVYTIGQAVTSVSSINDLTDHNHDGTPDSLPVHVVLSLIGLALIALGTGGIKPCVSAFGGDQFEEGQEKQRNRFFSIFYLAINAGSLLSTIITPMLRVQQCGIHSKQACYPLAFGVPAALMAVALIVFVLGSGMYKKFKPQGNIMGKVAKCIGFAIKNRFRHRSKAFPKREHWLDWAKEKYDERLISQIKMVTRVMFLYIPLPMFWALFDQQGSRWTLQATTMSGKIGALEIQPDQMQTVNAILIVIMVPIFDAVLYPLIAKCGFNFTSLKKMAVGMVLASMAFVVAAIVQVEIDKTLPVFPKGNEVQIKVLNIGNNTMNISLPGEMVTLGPMSQTNAFMTFDVNKLTRINISSPGSPVTAVTDDFKQGQRHTLLVWAPNHYQVVKDGLNQKPEKGENGIRFVNTFNELITITMSGKVYANISSYNASTYQFFPSGIKGFTISSTEIPPQCQPNFNTFYLEFGSAYTYIVQRKNDSCPEVKVFEDISANTVNMALQIPQYFLLTCGEVVFSVTGLEFSYSQAPSNMKSVLQAGWLLTVAVGNIIVLIVAGAGQFSKQWAEYILFAALLLVVCVIFAIMARFYTYINPAEIEAQFDEDEKKNRLEKSNPYFMSGANSQKQM,,,,,,,,,,,,,,,,,,,,Km [20]: 2530 µM; Km [21]: 650 µM; Km [22]: 860 µM
